From PubChem
Most compounds without a hit are left out; they make up all but 1.8% or so of the library.
TCR-CD3 inh = inhibitors of human TCR-CD3 interaction; AID 651800; 360,000 tested, 0.37% active; inhibition, % at 9.4 µM; TAMRA-labeled TCR probe fluorescence, biochemical; in the data active = inhibition above about 19%;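 also: recombinant mutant TCR 2C K166C tagged with TAMRA read by polarization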
mABHD4 FP = inhibitors of mouse ABHD4; Q8VD66; purified mABHD4, FP-Rh probe fluorescence polarization; inhibition, % at 8.92 µM; 370,000 tested, 0.54% active; AID 720543;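 active = inhibition exceeding the mean over every tested compound plus 3 SD, cut at about 30% in these data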
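Test system: mABHD4 protein | Buffer or medium: HEPES pH 7.0 buffer, 150 mM NaCl, 0.01% Pluronic F-127 | Probe or stimulus: FP-Rh fluorescent activity-based probe, added after compound pre-incubation | Timing: Pre-incubation 45 min, probe exposure 60 min, at 25 °C | Technique: Fluorescence polarization, excitation 525 nm, emission 598 nm, BODIPY TMR filters | Repeats: Single well per compound (singlicate)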
SIAE inh = inhibitors of human sialic acid acetylesterase SIAE | 370,000 tested, 0.69% active | AID 1053197 | SIAE FP-Rh probe binding, fluorescence polarization | inhibition, % at 9.66 µM;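 active = inhibition above a cutoff: mean of compounds within the control limits plus 3 SD of those, cut at about 17% in these data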
ARNT TACC3 PPI = disrupts binding between human ARNT and TACC3; 390,000 tested, 0.66% active; AlphaScreen His-ARNT PAS-B/GST-TACC3 binding, luminescence; TACC3 fragment carries E629A point mutation; Q9Y6A5; inhibition, % at 9.99 µM;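 active = mean inhibition of replicates at least 50% and at least half of replicates each reaching 50%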
HTRA1 inh = HTRA1 (human) protease inhibition; Q92743; recombinant HTRA1, FP-rhodamine activity-based probe, fluorescence polarization; inhibition, % at 5.96 µM; 340,000 tested, 0.5% active; AID 504803; in the data active = inhibition above about 36%
Target sequence (Q92743 whole entry, looked up): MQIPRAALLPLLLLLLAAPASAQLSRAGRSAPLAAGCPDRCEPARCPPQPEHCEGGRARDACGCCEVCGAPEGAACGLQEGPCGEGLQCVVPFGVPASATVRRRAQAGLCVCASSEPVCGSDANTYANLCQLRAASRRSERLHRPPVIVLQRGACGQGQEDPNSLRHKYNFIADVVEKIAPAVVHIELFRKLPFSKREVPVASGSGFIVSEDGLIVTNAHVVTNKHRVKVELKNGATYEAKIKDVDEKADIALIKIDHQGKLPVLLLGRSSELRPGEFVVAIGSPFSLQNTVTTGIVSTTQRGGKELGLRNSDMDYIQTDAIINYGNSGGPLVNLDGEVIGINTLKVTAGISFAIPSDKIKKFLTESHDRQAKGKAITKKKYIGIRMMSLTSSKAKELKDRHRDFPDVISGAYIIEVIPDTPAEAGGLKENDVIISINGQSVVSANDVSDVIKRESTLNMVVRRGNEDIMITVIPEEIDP
Numbers stand for hits.

O=C(Nc1nnc(C2=COCCO2)o1)c1ccc(Cl)cc1 was read as TCR-CD3 inh inactive, mABHD4 FP inactive, SIAE inh inactive, ARNT TACC3 PPI 52.5 and HTRA1 inh inactive.
Screening COc1ccnc(CSC(N)=Nc2ccc(F)cc2)c1 returned TCR-CD3 inh inactive, mABHD4 FP inactive, SIAE inh inactive, ARNT TACC3 PPI 82 and HTRA1 inh inactive.
`C[C@@H]1CN([C@@H](C)CO)C(=O)c2cc(NC(=O)Nc3cccc4ccccc34)ccc2O[C@H]1CN(C)C(=O)Nc1ccc2c(c1)OCO2` gave ARNT TACC3 PPI inactive.
`Cc1cc(O)ccc1Nc1nc2ccccc2nc1Nc1ccc(O)cc1C` gave TCR-CD3 inh inactive, mABHD4 FP inactive, SIAE inh 20 and HTRA1 inh inactive.
`Cc1ccc(C)c(N=Nc2nc3ccccc3n2C)c1` gave TCR-CD3 inh inactive, mABHD4 FP inactive, SIAE inh inactive, ARNT TACC3 PPI inactive and HTRA1 inh inactive.
CC(C)NC(=O)N1[C@H](CO)[C@@H]2c3ccccc3N(C(=O)c3ccc(F)cc3)C[C@@H]21 was read as ARNT TACC3 PPI inactive.
`COC(=O)c1ccc(C2/C(=C(\O)c3cccc(OC)c3)C(=O)C(=O)N2CCCN(C)C)cc1` (stereo unspecified) gave TCR-CD3 inh inactive, mABHD4 FP inactive, SIAE inh inactive, ARNT TACC3 PPI 59 and HTRA1 inh inactive.
CC(C)NC(=O)N(C)C[C@H]1Oc2c(NC(=O)Nc3ccc4c(c3)OCO4)cccc2C(=O)N([C@H](C)CO)C[C@H]1C was read as ARNT TACC3 PPI inactive.
`COCCCNC(=S)N/N=C/c1ccccc1O` gave TCR-CD3 inh inactive, mABHD4 FP inactive, SIAE inh inactive, ARNT TACC3 PPI 64 and HTRA1 inh inactive.
`Cc1ccc(S(=O)(=O)N2CC[C@H]3[C@@H](CO)N(C)c4ccc(-c5cccc(C#N)c5)cc4[C@H]32)cc1` gave ARNT TACC3 PPI inactive.
For Cc1[nH]n(-c2ccccc2)c(=O)c1C=NCc1ccncc1 the results were TCR-CD3 inh inactive, mABHD4 FP inactive, SIAE inh inactive, ARNT TACC3 PPI 19.6 and HTRA1 inh inactive.
For Cc1nc2sccn2c1P(c1c(C)nc2sccn12)c1c(C)nc2sccn12 the results were TCR-CD3 inh inactive, mABHD4 FP inactive, SIAE inh 17, ARNT TACC3 PPI inactive and HTRA1 inh inactive.
Screening CC(C)NC(=O)Nc1ccc2c(c1)C(=O)N([C@H](C)CO)C[C@@H](C)[C@H](CN(C)C(=O)Nc1ccc3c(c1)OCO3)OCCCC[C@@H](C)O2 returned ARNT TACC3 PPI inactive.
Screening Nc1sc2c(c1C(=O)NC1CCS(=O)(=O)C1)CCCC2 (stereo unspecified) returned TCR-CD3 inh inactive, mABHD4 FP inactive, SIAE inh 22, ARNT TACC3 PPI inactive and HTRA1 inh inactive.
`COc1ccc(Cc2ccccc2C(=O)O)cc1` gave TCR-CD3 inh inactive, mABHD4 FP inactive, SIAE inh inactive, ARNT TACC3 PPI inactive and HTRA1 inh inactive.
Screening CC(C)(C)c1nnc(N/N=C/c2ccccc2O)n(N)c1=O returned TCR-CD3 inh inactive, mABHD4 FP inactive, SIAE inh inactive, ARNT TACC3 PPI 59.7 and HTRA1 inh inactive.
For CSc1nnc(-c2cc3c(s2)-c2ccccc2CC3)o1 the results were TCR-CD3 inh inactive, mABHD4 FP inactive, SIAE inh inactive, ARNT TACC3 PPI inactive and HTRA1 inh inactive.
Screening COc1ccc(NC(=O)Nc2ccc3c(c2)[C@@H]2C[C@H](CC(=O)NC4CCCC4)O[C@@H](CO)[C@@H]2O3)cc1 returned ARNT TACC3 PPI inactive.
Screening CCn1c2ccccc2c2cc(NC(=O)CSc3nnc(-c4cccc(Cl)c4)o3)ccc21 returned TCR-CD3 inh inactive, mABHD4 FP inactive, SIAE inh 27, ARNT TACC3 PPI inactive and HTRA1 inh inactive.
`Cc1noc(C)c1S(=O)(=O)N(C)C[C@H]1Oc2ccc(NC(=O)CCC(F)(F)F)cc2CC(=O)N([C@H](C)CO)C[C@@H]1C` gave ARNT TACC3 PPI inactive.
Screening C[C@@H]1CN([C@@H](C)CO)C(=O)Cc2cc(NC(=O)Nc3cccc4ccccc34)ccc2O[C@@H]1CN(C)Cc1ccc(C(=O)O)cc1 returned ARNT TACC3 PPI active.
Screening O=C(CSc1nnc(-c2cccnc2)o1)Nc1cccc(Cl)c1 returned TCR-CD3 inh inactive, mABHD4 FP inactive, SIAE inh inactive and HTRA1 inh inactive.
For C/C(=N\NC(=O)CNC(=O)c1cccnc1)c1cccc(O)c1 the results were TCR-CD3 inh inactive, mABHD4 FP inactive, SIAE inh inactive, ARNT TACC3 PPI inactive and HTRA1 inh inactive.
Screening CO[C@@H]1CN(C)C(=O)c2ccc(NS(=O)(=O)c3ccc(F)cc3)cc2OC[C@@H](C)N(C(=O)NC(C)C)C[C@H]1C returned ARNT TACC3 PPI inactive.
